Assay outcomes (PubChem BioAssay)
Compounds with a hit are over-represented: about 2.3% of the library has one in this group of screens.
ADAM10 inh – ADAM10 inhibition, QFRET primary screen; O14672; recombinant ADAM10, EDANS/DABCYL FRET peptide cleavage, 3 h; inhibition, % at 7 µM; 370,000 tested, 0.62% active; AID 720582;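 active = inhibition above a per-campaign cutoff equal to the mean of compounds falling between control-based bounds plus 3 SD, cut at about 20% in these data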;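 also: 0% = DMSO wells while the 100% control is not disclosed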
PLC-gamma1 inh – blocks human PLC-gamma1 enzyme activity | AID 720700 | P19174 | inhibition, % at 12.2 µM | purified PLC-gamma1, fluorogenic substrate, fluorescence | 370,000 tested, 0.84% active; in the data active = inhibition above about 9.5%
Tb MetRS inh – Trypanosoma brucei MetRS inhibition | purified T. brucei MetRS, ATP depletion, Kinase-Glo luminescence | inhibition, % at 11.9 µM | 360,000 tested, 0.4% active | AID 624268;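 active = inhibition above a per-plate cutoff of the control wells' mean inhibition plus 3 SD, cut at about 5.5% in these data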;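 also: 0% = DMSO wells median and 100% = median of wells with control inhibitor compound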
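Material: T. brucei methionyl-tRNA synthetase, purified; reagent: substrates ATP, L-methionine and bulk Escherichia coli tRNA; dosing: 11.9 µM single point; timing: 15 min plus 2 h at 25 °C; detection: luminescence of leftover ATP; evaluation: % inhibition; control set: DMSO-only wells as low control; replicates: singlicate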
ADAM17 inh – ADAM17 inhibition, QFRET primary screen. AID 720648. 370,000 tested, 0.83% active. recombinant ADAM17, EDANS/DABCYL FRET peptide cleavage. inhibition, % at 6.95 µM. P78536;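 active = inhibition above the mean of compounds lying between control limits plus 3 SD, set per campaign, cut at about 8.5% in these data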;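 also: 0% = DMSO-only wells as the low control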
PLCb3 inh – inhibitors of human phospholipase C beta3; AID 720704; Purified PLC-beta3, fluorogenic substrate, fluorescence; 370,000 tested, 0.18% active; inhibition, % at 12.2 µM; in the data active = inhibition above about 11%;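 also: 0% = median of compound wells on plate and 100% = full blocker control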
Tb MetRS conf – Trypanosoma brucei MetRS inhibition confirmed; AID 624412; inhibition, % at 11.9 µM; shares compounds with Tb MetRS inh; 1,400 tested, 93% active; T. brucei MetRS enzyme, luminescence (ATP depletion); in the data active = inhibition above about 7%
Jurkat tox – counter-screen for T. brucei MetRS inhibitors: Jurkat cell cytotoxicity. shares compounds with Tb MetRS inh. Jurkat cells viability, ATP luminescence. inhibition, % at 8.3 µM. 1,400 tested, 12% active; in the data active = inhibition above about 15%;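 also: 0% = vehicle and 100% = reference inhibitor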
TbMetRS FP orth – orthogonal test for Trypanosoma brucei MetRS inhibitors; inhibition, % at 11.9 µM; 1,400 tested, 44% active; purified T. brucei MetRS, fluorescence polarization; AID 651607; shares compounds with Tb MetRS inh; in the data active = inhibition above about 17%;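 also: 0% = vehicle wells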
Starred values were filed as active, the others as inactive; x = no result given; ! = a repeat was not active.

SMILES | ADAM10 inh | PLC-gamma1 inh | Tb MetRS inh | ADAM17 inh | PLCb3 inh | Tb MetRS conf | Jurkat tox | TbMetRS FP orth
FC(F)(F)c1ccccc1CN1CCCc2nc(-c3ccc(Br)cc3)ccc21 | -60 | -31 | x | -16 | -42 | x | x | x
COCCN(C(=S)Nc1c(C)cc(C)cc1C)C(C)c1cccs1 (configuration not stated) | -4 | 1 | 0 | -2 | -7 | x | x | x
COc1cccc(C(=O)N[C@H](C(=O)N2CCC[C@H]2C(=O)NCc2ccccc2)C(C)C)c1 | 0 | 7 | x | 0 | 4 | x | x | x
CCC(=O)Nc1c(C)nn(-c2ccc(C)c(C)c2)c1C | -5 | 3 | -1 | -1 | 2 | x | x | x
CCCC1CCC2(CCCN2CCOC(=O)Nc2ccccc2OC)CC1 (configuration not stated) | 0 | -1 | x | -1 | -2 | x | x | x
Cc1noc(C)c1NC(=O)Nc1ccc2c(c1)C(=O)N([C@@H](C)CO)C[C@@H](C)[C@H](CN(C)S(=O)(=O)c1ccc(F)cc1)OCCCC[C@H](C)O2 | 0 | -1 | x | -1 | 2 | x | x | x
CC(=O)OCC=C1CCC2C3CC(C)C4=CC(=O)CCC4(C)C3C(O)CC12C (configuration not stated) | 13 | 0 | -1 | 4 | 3 | x | x | x
Cc1csc(=O)n1CCC(=O)OCC(=O)c1ccc(Br)cc1 | 1 | 0 | 0 | -3 | -5 | x | x | x
Nc1nnc(COc2ccc(Br)cc2Br)s1 | 3 | 1 | 21* | 0 | -3 | 42* | 4 | 20*
COc1ccc(N2C(=O)C(CC(=O)Nc3ccc(Cl)cc3)N(NC(=O)c3cccc(F)c3)C2=S)cc1 (configuration not stated) | 13 | 4 | 39* | 3 | -5 | 51* | -9 | 24*
O=C(COC(=O)CCSc1ccccc1)Nc1ccc(F)cc1Cl | 7 | 4 | 0 | 7 | 1 | x | x | x
Brc1ccc2[nH]c3nc(SCCN4CCOCC4)nnc3c2c1 | 2 | 3 | 16* | -2 | 1 | 33* | 15*! | 23*!
Cc1cccc(NC(=O)CNC(=O)CN2C(=O)NC3(CCc4ccccc43)C2=O)c1C (configuration not stated) | 2 | -1 | -1 | -4 | -2 | x | x | x
CC(C)C1C(=O)N(Cc2cn(CCC3OCCO3)nn2)CCS(=O)(=O)N1Cc1ccc(-c2ccccc2)cc1 (configuration not stated) | 12 | 1 | 0 | 7 | 2 | x | x | x
CC(C)(C)C1c2[nH]c3ccccc3c2CCN1Cc1cccc(OCCO)c1 (configuration not stated) | -48 | -41 | 9.1* | -16 | -54 | 7.1* | 3 | 6
Cc1cc(C)c([N+](=O)[O-])cc1NC(=O)CCSc1ccccc1Cl | 3 | 2 | -1 | -2 | 5 | x | x | x
Cc1cc(C)c2c(n1)sc1c(-c3ccccc3)c(C#N)c(N)nc12 | -33 | -11 | 0 | -11 | -12 | x | x | x
Cc1cc(NS(=O)(=O)c2ccc(Nc3nc(-c4ccc(O)cc4)cs3)cc2)no1 | 0 | 1 | 5.7* | -1 | -9 | 11* | -1 | 0
CCc1ccc(C2=NN(C(C)=O)C(c3ccco3)C2)cc1 (configuration not stated) | -2 | -2 | 0 | 2 | -1 | x | x | x
COc1ccc(C2CC(c3ccc(Cl)cc3Cl)Nc3nc(N)nn32)cc1 (configuration not stated) | -10 | -6 | 7.5* | -1 | -8 | 14* | -4 | 0
CC1CCCCC1NC(=O)c1ccc(-n2cncn2)cc1 (configuration not stated) | -9 | -3 | 0 | -2 | 0 | x | x | x
COC(=O)[C@]12C[C@H](CC(=O)NCc3cccc(C(F)(F)F)c3)C(=O)N(CCC3=CCCCC3)C1=C[C@H](COCc1ccccc1)O[C@@H]2C | -1 | 1 | x | 4 | 7 | x | x | x
O=C(O)C1Nc2c(O)cc(Cl)c([N+](=O)[O-])c2C2C=CCC12 (configuration not stated) | -8 | 31* | 0 | 0 | 7 | x | x | x
O=C(NN1CCOCC1)c1ccccc1 | -5 | 2 | 0 | -5 | -3 | x | x | x
c1cncc(CN=C2Nc3ccccc3CS2)c1 | 5 | 0 | 8.6* | -1 | 4 | 17* | -4 | 9
SMILES | ADAM10 inh | PLC-gamma1 inh | Tb MetRS inh | ADAM17 inh | PLCb3 inh | Tb MetRS conf | Jurkat tox | TbMetRS FP orth
CCc1c(O)nc(SCC(=O)Nc2ccc(Br)cc2)n(-c2ccc(C)cc2)c1=O | 1 | -4 | 6.4* | -3 | -13 | 22* | 1 | 2
Cc1ccc(C)c(NC(=O)NNC(=O)c2cc3occc3[nH]2)c1 | -8 | -15 | 4 | -3 | -32 | x | x | x
CCCCc1c(-c2ccccc2OC)ncn1CCc1cccc(Cl)c1 | -4 | 0 | 5.8* | 3 | 1 | 16* | 36* | 5
O=[N+]([O-])c1cccc(-c2nc(-c3cccs3)c(-c3cccs3)[nH]2)c1 | -6 | -18 | -1 | -2 | -23 | x | x | x
Cn1nc(C(F)(F)F)c(-c2ccc(Br)cc2)c1NC(=O)Nc1ccc(F)cc1F | 14 | 5 | 25* | 7 | -3 | 54* | 15 | 31*
COc1cccc(C2CC(c3ccc(Cl)cc3Cl)Nc3nc(N)nn32)c1 (configuration not stated) | -2 | -20 | 8.3* | 0 | -23 | 13* | 4 | 5
COCCCNC(=S)N1CCN(C(c2ccccc2)c2ccccc2)CC1 | -1 | 2 | -1 | -1 | -5 | x | x | x
O=C(CN1CCN(c2ccc(F)cc2)CC1)NC(=O)NCc1ccco1 | -7 | 3 | 1 | -3 | -6 | x | x | x
CCN(CC(=O)Nc1ccc(OC)cc1)CC(=O)Nc1cccc(S(=O)(=O)N2CCOCC2)c1 | -1 | 2 | 0 | 3 | 4 | x | x | x
COc1ccc(CNC(=O)CSc2nnc3c(n2)[nH]c2ccc(F)cc23)cc1 | 2 | 0 | 33* | -3 | -6 | 92* | -4 | 66*
CCOC(=O)C1(NC(=O)C2(N3C(=O)c4ccccc4C3=O)CCCC2)CCCC1 | -7 | 2 | 0 | -2 | -1 | x | x | x
O=C(CSc1nnc2c(n1)[nH]c1ccc(F)cc12)NCc1ccc(F)cc1 | -5 | -2 | 17* | -1 | -1 | 71* | 5 | 49*
CCOC(=O)C(/C=C(\C#N)C(=O)OCC)=C(/N)N1CCN(c2ccc(OC)cc2)CC1 | 5 | 6 | 22* | 3 | 6 | 43* | 3 | 13
CCOc1ccc(CSCCNC(=S)Nc2ccccc2)cc1 | -4 | 0 | 14* | 2 | 1 | 25* | 16* | 16
C=CCc1cccc(CNc2cnc3ccccc3c2)c1O | -331 | -54 | 6.0* | -114 | -79 | 12* | 31* | 13
CCOC(=O)C1CCN(C(=O)CN2C(=O)CSc3ccc(S(=O)(=O)N4CCOCC4)cc32)CC1 | -2 | 1 | 1 | -4 | -6 | x | x | x
CC(C)c1ccc(NC(=O)CCNS(=O)(=O)c2cccc3nonc23)cc1 | 10 | 14* | 2 | 2 | 8 | x | x | x
O=c1[nH]c(COc2ccc(Br)cc2Cl)nc2ccccc12 | -15 | -9 | 6.2* | -3 | -18 | 30* | 3 | 14
O=C(NCCc1nc2ccccc2[nH]1)/C(=C/c1ccc2c(c1)OCO2)NC(=O)c1ccccc1 | -7 | -2 | 6.4* | -1 | -5 | 9.6* | 1 | 2
